Laboratory results taken from ChEMBL document CHEMBL4265992, “Noncovalent Inhibitors of Mosquito Acetylcholinesterase 1 with Resistance-Breaking Potency” (J Med Chem, 2018).
Active and inactive are the calls of the source. No cut-off for these calls is given here.

Assays:
[1] = Selectivity ratio of IC50 for recombinant human AChE to IC50 for recombinant Aedes aegypti AChE1
How it was run: (§1)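 Ratio = IC50 for hAChE divided by the higher of the IC50 values for AaAChE1 and AgAChE1. All IC50 values came from the Ellman assay with secreted recombinant enzymes.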

[2] = target: Acetylcholinesterase (Aedes aegypti, UniProt Q6A2E2); assay: Inhibition of recombinant Aedes aegypti AChE1 expressed in sf9 insect cells using acetylthiocholine iodide as substrate measured over 60 secs by Ellman assay
How it was run: (§2)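 Enzyme source: secreted, non-purified recombinant protein in growth medium. Ellman assay at 30 °C in 0.1 M phosphate buffer pH 7.4 containing 0.2 mM DTNB and 1 mM acetylthiocholine iodide. Absorbance at 412 nm was followed over 60 s after substrate addition, immediately after inhibitor. Activity was expressed relative to the mean slope of eight uninhibited controls per plate.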

[3] = target: T1, Acetylcholinesterase (Homo sapiens, UniProt P22303); assay: Inhibition of recombinant human AChE using acetylthiocholine iodide as substrate measured over 60 secs by Ellman assay; how it was run: as §2
[4] = target: Acetylcholinesterase (Anopheles gambiae, UniProt Q869C3); assay: Inhibition of recombinant Anopheles gambiae AChE1 expressed in sf9 insect cells using acetylthiocholine iodide as substrate measured over 60 secs by Ellman assay; how it was run: as §2
[5] = Selectivity ratio of IC50 for recombinant human AChE to IC50 for recombinant Anopheles gambiae AChE1; how it was run: as §1
[6] = target: Acetylcholinesterase (Anopheles gambiae, UniProt Q869C3, G122S); assay: Inhibition of recombinant Anopheles gambiae AChE1 G122S mutant expressed in sf9 insect cells using acetylthiocholine iodide as substrate measured over 60 secs by Ellman assay; how it was run: as §2
[7] = tested on: Aedes aegypti; assay: Insecticidal activity against five day old female adult Aedes aegypti Mombasa assessed as mortality rate at 60.4 ng administered via micro-injection measured after 48 hrs relative to control; format: functional
How it was run: (§3)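 Test compounds were made up at 100 mM in acetone, then diluted in mosquito saline (5% acetone final; 4.3% for propoxur). 23 nl was injected into the thoracic cavity of anesthetized females. Negative control was saline with matching acetone. Mosquitoes were then given glucose. Mortality was read at 24 and 48 h, Abbott-corrected when control mortality exceeded 5%. Runs with control mortality ≥20% were discarded.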

[8] = tested on: Aedes aegypti; assay: Insecticidal activity against five day old female adult Aedes aegypti Mombasa assessed as mortality at 4.26 ug administered topically measured after 24 hrs relative to control; format: functional
How it was run: (§4)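 Mosquitoes were reared at 27–28 °C, ~80% humidity, on a 12/12 h light cycle. Insects were chilled on a −20 °C plate. 0.1 µl of compound in acetone was applied to the upper pronotum. Negative control was acetone alone. Afterwards mosquitoes were given glucose and kept in the insectary. Mortality was scored at 24 h, Abbott-corrected when control mortality exceeded 5%. Runs with control mortality ≥20% were discarded.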

[9] = tested on: Aedes aegypti; assay: Insecticidal activity against five day old female adult Aedes aegypti Mombasa assessed as mortality rate at 60.4 ng administered via micro-injection measured after 24 hrs relative to control; format: functional; how it was run: as §3
[10] = target: Acetylcholinesterase (Anopheles gambiae) (UniProt Q869C3); assay: Inhibition of recombinant Anopheles gambiae AChE1 expressed in sf9 insect cells at 1 mM using acetylthiocholine iodide as substrate measured over 60 secs by Ellman assay
[11] = target: Acetylcholinesterase (Aedes aegypti) (UniProt Q6A2E2); assay: Inhibition of recombinant Aedes aegypti AChE1 expressed in sf9 insect cells at 1 mM using acetylthiocholine iodide as substrate measured over 60 secs by Ellman assay
[12] = target: T1, Acetylcholinesterase; assay: Inhibition of recombinant human AChE at 1 mM using acetylthiocholine iodide as substrate measured over 60 secs by Ellman assay; details: 1 min, 1000 µM
[13] = tested on: Acetylcholinesterase (Anopheles gambiae), Q869C3 [G122S]; assay: Inhibition of recombinant Anopheles gambiae AChE1 G122S mutant expressed in sf9 insect cells at 1 mM using acetylthiocholine iodide as substrate measured over 60 secs by Ellman assay
[14] = tested on: Aedes aegypti; assay: Insecticidal activity against five day old female adult Aedes aegypti Mombasa assessed as mortality rate at 57.3 ng administered via micro-injection measured after 24 hrs relative to control; format: functional; how it was run: as §3
[15] = tested on: Aedes aegypti; assay: Insecticidal activity against topically dosed five day old female adult Aedes aegypti Mombasa assessed as mortality measured after 24 hrs; format: functional; how it was run: as §4
[16] = tested on: Anopheles gambiae; assay: Insecticidal activity against five day old female adult Anopheles gambiae Kisumu assessed as mortality at 4.26 ug administered topically measured after 24 hrs relative to control; format: functional; how it was run: as §4
[17] = tested on: Aedes aegypti; assay: Insecticidal activity against five day old female adult Aedes aegypti Mombasa assessed as mortality rate at 57.3 ng administered via micro-injection measured after 48 hrs relative to control; format: functional; how it was run: as §3
[18] = tested on: Aedes aegypti; assay: Insecticidal activity against five day old female adult Aedes aegypti Mombasa assessed as mortality rate at 52.7 ng administered via micro-injection measured after 48 hrs relative to control; format: functional; how it was run: as §3
[19] = tested on: Aedes aegypti; assay: Insecticidal activity against five day old female adult Aedes aegypti Mombasa assessed as mortality rate at 52.7 ng administered via micro-injection measured after 24 hrs relative to control; format: functional; how it was run: as §3
[20] = tested on: Aedes aegypti; assay: Insecticidal activity against topically dosed female adult Aedes aegypti assessed as mortality measured after 24 hrs; format: functional; how it was run: as §4
[21] = tested on: Aedes aegypti; assay: Insecticidal activity against five day old female adult Aedes aegypti Mombasa assessed as mortality rate at 53.6 ng administered via micro-injection measured after 24 hrs relative to control; format: functional; how it was run: as §3
[22] = tested on: Aedes aegypti; assay: Insecticidal activity against five day old female adult Aedes aegypti Mombasa assessed as mortality rate at 53.6 ng administered via micro-injection measured after 48 hrs relative to control; format: functional; how it was run: as §3
[23] = tested on: Aedes aegypti; assay: Insecticidal activity against five day old female adult Aedes aegypti Mombasa assessed as mortality rate at 21 ng administered via micro-injection measured after 24 hrs relative to control; format: functional; how it was run: as §3

| SMILES | Ratio IC50 [1] | IC50 [2] [µM] | IC50 [3] [µM] | IC50 [4] [µM] | Ratio IC50 [5] | IC50 [6] [µM] | further results |
| --- | --- | --- | --- | --- | --- | --- | --- |
| O=C(COc1ccc(-c2ccccc2)cc1)N1CCC(N2CCCCC2)CC1 | 1.2 | 4 | 4.6 | 3.8 | 1.2 | 4.2 |  |
| CN1CCN(CCCNC(=O)COc2ccc(I)cc2)CC1 | 1.2 | 112 | 138 | 114 | 1.2 | 128 |  |
| CCN1CCN(C2CCN(C(=O)COc3ccc(-c4ccc([N+](=O)[O-])cc4)cc3)CC2)CC1 | 19 | 0.11 | 2.1 | 0.08 | 19 | 0.13 | mortality [7]: 69%; mortality [8]: 31%; mortality [9]: 64% |
| CCN1CCN(C2CCN(C(=O)COc3ccc(-c4ccc(OC)cc4)cc3)CC2)CC1 | 45 | 0.23 | 18 | 0.4 | 45 | 0.96 |  |
| O=C(COc1ccc(-c2ccccc2)cc1)N1CCCCC1 |  |  |  |  |  |  | inhibition [10]: inactive; inhibition [11]: inactive; inhibition (INH) [12]: Not Active; inhibition [13]: inactive |
| CCN1CCN(C(=O)COc2ccc(-c3ccccc3)cc2)CC1 |  | > 200 | > 200 | > 200 |  | > 200 |  |
| O=C(COc1ccc(-c2ccccc2)cc1)N1CCOCC1 |  |  |  |  |  |  | inhibition [10]: inactive; inhibition [11]: inactive; inhibition (INH) [12]: Not Active; inhibition [13]: inactive |
| CCN1CCN(C2CCN(C(=O)COc3ccc(-c4ccccc4)cc3)CC2)CC1 |  | 0.22 |  |  |  |  |  |
| O=C(COc1ccc(-c2ccccc2)cc1)N1CCC(N2CCOCC2)CC1 |  | > 200 | 93 | > 200 |  | > 200 |  |
| CN1CCN(CCCNC(=O)COc2ccc(-c3ccccc3)cc2)CC1 | 8.8 | 12 | 115 | 13 | 8.8 | 39 |  |
| O=C(COc1ccc(I)cc1)NCCCN1CCCCC1 | 0.3 | 36 | 13 | 44 | 0.3 | 31 |  |
| COc1ccc(-c2ccc(OCC(=O)NCCCN3CCN(C)CC3)cc2)cc1 | 7.6 | 16 | 190 | 25 | 7.6 | 33 |  |
| CCN1CCN(C2CCN(C(=O)COc3ccc(-c4ccccc4F)cc3)CC2)CC1 | 79 | 0.22 | 19 | 0.24 | 79 | 0.71 | mortality [14]: 55%; LD50 [15]: 2.13 µg; mortality [16]: 88%; mortality [8]: 75%; mortality [17]: 56% |
| CCN1CCN(CCCNC(=O)COc2ccc(I)cc2)CC1 | 1.2 | 72 | 87 | 43 | 1.2 | 95 |  |
| CCN1CCN(C2CCN(C(=O)COc3ccc4c(c3)CCC4=O)CC2)CC1 | 16 | 0.2 | 4.9 | 0.29 | 16 | 0.38 | mortality [18]: 64%; mortality [8]: 50%; mortality [19]: 58% |
| CCN1CCN(CCCNC(=O)COc2ccc(-c3ccccc3)cc2)CC1 | 32 | 3.3 | 113 | 3.5 | 32 | 16 |  |
| COc1ccc(-c2ccc(OCC(=O)NCCCN3CCCCC3)cc2)cc1 | 3.1 | 3.9 | 14 | 4.5 | 3.1 | 5.2 |  |
| O=C(COc1ccc(-c2ccccc2)cc1)NCCCN1CCCCC1 | 5.7 | 9.9 | 57 | 10 | 5.7 | 23 |  |
| CCN1CCN(C2CCN(C(=O)COc3ccc(I)cc3)CC2)CC1 | 5.6 | 1.5 | 20 | 3.6 | 5.6 | 6.2 |  |
| CNC(=O)Oc1cccc2c1OC(C)(C)O2 [BENDIOCARB] |  |  |  |  |  |  | LD50 [20]: 0.0018 µg |
| CN1CCN(C2CCN(C(=O)COc3ccc(-c4ccccc4)cc3)CC2)CC1 | 40 | 0.25 | 10 | 0.24 | 40 | 0.54 | mortality [21]: 58%; mortality [22]: 66% |
| CCN1CCN(CCCNC(=O)COc2ccc(-c3ccc(OC)cc3)cc2)CC1 | 19 | 3.8 | 110 | 5.8 | 19 | 20 |  |
| CNC(=O)Oc1ccccc1OC(C)C [PROPOXUR] |  |  |  |  |  |  | mortality [23]: 85%; LD50 [20]: 0.0054 µg |
